Screening results as filed in PubChem.
This is a sample that favours compounds with a hit; in the whole collection about 2.7% have one here.
ABHD4 inh: inhibits mouse alpha/beta hydrolase domain 4; purified mABHD4, FP-Rh probe fluorescence polarization; AID 720543; inhibition, % at 8.92 µM; Q8VD66; actives 0.54% (n = 370,000);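 active = inhibition exceeding the mean over every tested compound plus 3 SD, cut at about 30% in these data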
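assay system = mABHD4 protein | compound dosing = single nominal dose of 8.92 µM, 0.89% DMSO final | read-out basis = percent inhibition of probe binding, normalized to plate controls | schedule = Enzyme–compound pre-incubation 45 min, then probe 60 min, both 25 °C | detection = fluorescence polarization, excitation 525 nm, emission 598 nm, BODIPY TMR filters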
SIAE inh: human SIAE inhibition, primary screen; actives 0.69% (n = 370,000); Q9HAT2; inhibition, % at 9.66 µM; SIAE FP-Rh probe binding, fluorescence polarization;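 active = inhibition above a cutoff: mean of compounds within the control limits plus 3 SD of those, cut at about 17% in these data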
TCR-CD3 inh: human TCR-CD3 binding inhibition | inhibition, % at 9.4 µM | actives 0.37% (n = 360,000) | AID 651800 | TAMRA-labeled TCR probe fluorescence, biochemical;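 note: recombinant mutant TCR 2C K166C tagged with TAMRA read by polarization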
PRMT1 FP inh: blocks human protein arginine methyltransferase 1; recombinant PRMT1, activity-based probe fluorescence polarization; inhibition, % at 2.79 µM; actives 1.3% (n = 370,000); AID 652257;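 active = inhibition above about 21% made by adding two undisclosed values, limit read from the data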
HTRA1 inhibitor: inhibitors of human serine peptidase HTRA1; actives 0.5% (n = 340,000); inhibition, % at 5.96 µM; recombinant HTRA1, FP-rhodamine activity-based probe, fluorescence polarization; in the data active = inhibition above about 36%
Target sequence (Q92743 whole entry, looked up): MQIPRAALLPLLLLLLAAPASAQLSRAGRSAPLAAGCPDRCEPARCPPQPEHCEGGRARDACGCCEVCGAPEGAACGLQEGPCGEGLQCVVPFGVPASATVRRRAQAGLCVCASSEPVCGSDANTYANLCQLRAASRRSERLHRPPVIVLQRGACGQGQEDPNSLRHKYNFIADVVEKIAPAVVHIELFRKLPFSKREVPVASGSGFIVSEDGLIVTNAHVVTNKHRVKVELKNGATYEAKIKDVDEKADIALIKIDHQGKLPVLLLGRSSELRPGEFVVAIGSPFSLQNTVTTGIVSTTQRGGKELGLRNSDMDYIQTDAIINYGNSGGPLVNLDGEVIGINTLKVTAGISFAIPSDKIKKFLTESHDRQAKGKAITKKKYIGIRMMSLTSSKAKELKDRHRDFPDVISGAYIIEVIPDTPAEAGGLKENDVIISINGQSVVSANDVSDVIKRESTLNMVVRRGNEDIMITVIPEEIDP
BSA probe FL: interferes with TAMRA-BSA probe, flagging TCR-CD3 hits; shares compounds with TCR-CD3 inh; TAMRA-labeled BSA probe fluorescence counterscreen; inhibition, % at 9.4 µM; actives 10% (n = 1,200); AID 652035; in the data active = inhibition above about 23%
TCR-CD3 inh conf: confirmation of human TCR-CD3 interaction inhibitors. shares compounds with TCR-CD3 inh. inhibition, % at 9.4 µM. TAMRA-labeled TCR probe fluorescence binding assay. actives 48% (n = 1,200). AID 652036
Of the large screens only hits and unclear results are named; the others gave an inactive call (follow-up assays come after a bar, where shown); ! = not active in a repeat. Cut-off read from the data, not from the text of the source, unless noted: active = inhibition above about 19%; inactive = the rest.

CCOC(=O)c1sc(=S)n(CC)c1N	none
Cc1nc(C)c(C(=O)OCC(=O)NCc2ccccc2)s1	none
O=C(N/N=C/c1ccc(F)cc1)c1cc(-c2ccco2)nc2ccccc12	TCR-CD3 inh 30 | BSA probe FL inactive | TCR-CD3 inh conf 23
COc1ccccc1OCC(=O)NNC(=O)CCCC(=O)NNC(=O)COc1ccccc1OC	TCR-CD3 inh 26 | BSA probe FL inactive | TCR-CD3 inh conf inactive
Cc1ccc(SCC(=O)Nc2ccc(N3CCOCC3)cc2)c(C)c1	none
Cc1ccc(-n2c(O)c(C=Nc3ccccc3-c3n[nH]c(=S)[nH]c3=O)c3ccccc3c2=O)cc1C	TCR-CD3 inh 22.6 | BSA probe FL inactive | TCR-CD3 inh conf inactive
COc1ncnc2c1ncn2CCCNCc1ccccn1	none
COc1cc(/C=C\C(=O)NCc2ccc3c(c2)cc(C)n3C)cc(OC)c1OC	TCR-CD3 inh 31.2 | BSA probe FL inactive | TCR-CD3 inh conf inactive
COCCCNC(=S)N1CCN(C(c2ccccc2)c2ccccc2)CC1	none
COC(=O)CCC[C@H](C)[C@@H](NS(=O)(=O)c1ccc(C)cc1)C(C)(C)C	none (no result: HTRA1 inhibitor)
CCC(=O)OCCCN1CCC2(CCCCC2)C1=O	none (no result: TCR-CD3 inh, HTRA1 inhibitor)
NC(=O)c1ccc(NC(=O)COC(=O)CCN=C2NS(=O)(=O)c3ccccc32)cc1	none
COc1ccc(N2CC(C(=O)N/N=C/c3cc([N+](=O)[O-])ccc3O)CC2=O)cc1 (centres undefined)	TCR-CD3 inh 25 | BSA probe FL inactive | TCR-CD3 inh conf inactive
Cc1ccc(-c2cc(C(=O)Nc3ccc(S(=O)(=O)Nc4onc(C)c4C)cc3)[nH]n2)c(O)c1	TCR-CD3 inh 32.2 | BSA probe FL inactive | TCR-CD3 inh conf 19.6
Cc1ccc(OC2CCN(C(=O)[C@@H](Cc3ccccc3)NC(=O)[C@H]3O[C@@H](n4ccc(=O)[nH]c4=O)[C@H](O)[C@@H]3O)CC2)cc1	none (no result: HTRA1 inhibitor)
COc1ccccc1/C=C1\SC(=S)N(CCC(=O)NNC(=O)c2ccccc2OC)C1=O	TCR-CD3 inh 28 | BSA probe FL inactive | TCR-CD3 inh conf inactive
O=C(NCC(F)(F)F)[C@H]1O[C@@H](n2ccc(=O)[nH]c2=O)[C@H](O)[C@@H]1O	none (no result: HTRA1 inhibitor)
O=C1NNC(=O)C1c1ccccc1	TCR-CD3 inh 35 | BSA probe FL inactive | TCR-CD3 inh conf inactive
Cc1ccc(C(=O)N2CCC(N3CCC(C(=O)N4CCOCC4)CC3)CC2)cc1	none
O=C(NNC(=S)Nc1ccccc1)NNC(=S)Nc1ccccc1	TCR-CD3 inh 30 | BSA probe FL inactive | TCR-CD3 inh conf inactive
Cc1ccc(S(=O)(=O)NC(CCCNC(=O)OCc2ccccc2)C(=O)O)cc1 (centres undefined)	none (no result: HTRA1 inhibitor)
CSCC[C@H](NC(=O)Cc1c(C)c2c(cc(C)c3c(C)coc32)oc1=O)C(=O)O	none
O=C(OC12CCCN(C1)/C(=C/c1cccc(Cl)c1)C2)C1CCCC1 (centres undefined)	none (no result: TCR-CD3 inh, HTRA1 inhibitor)
NS(=O)(=O)c1ccc(NNC(=O)c2ccccc2)cc1	none (no result: HTRA1 inhibitor)
COc1ccc(C2(C)CC(C)(C)Nc3ccccc32)cc1 (centres undefined)	none
Cn1c(SCC(=O)N/N=C/c2cc([N+](=O)[O-])ccc2O)nnc1-c1ccccc1	TCR-CD3 inh 21 | BSA probe FL inactive | TCR-CD3 inh conf inactive
CCc1cc(Cl)c(OC)c(C(=O)NC[C@@H]2CCCN2CC)c1O	TCR-CD3 inh 29! | BSA probe FL inactive | TCR-CD3 inh conf inactive
Nc1nnc(CC(=O)N/N=C\c2cc([N+](=O)[O-])ccc2O)s1	TCR-CD3 inh 36 | BSA probe FL inactive | TCR-CD3 inh conf 25
COc1cc(-c2nnc(CSc3nnc(N)s3)o2)cc(OC)c1OC	none
CCN(CC)CCC(c1cc(OC)c(OC)c(OC)c1)c1c(OC)cc(OC)c2ccc(=O)oc12 (centres undefined)	TCR-CD3 inh 96 | BSA probe FL inactive | TCR-CD3 inh conf inactive
O=C(NNC(=O)c1ccccc1O)c1ccc(Br)cc1	TCR-CD3 inh 23 | BSA probe FL inactive | TCR-CD3 inh conf 21
NC(=O)[C@@H]1CC2(CC(c3cccc(NC(=O)CC(c4ccccc4)c4ccccc4)c3)=NO2)CN1C(=O)COc1ccc(Cl)cc1 (some centres undefined)	TCR-CD3 inh 32 | BSA probe FL inactive | TCR-CD3 inh conf 31
CC(C)C1O/C(=N/C(=O)Nc2ccc(Cl)c(Cl)c2)NC1=O (centres undefined)	TCR-CD3 inh 35.2 | BSA probe FL inactive | TCR-CD3 inh conf inactive
COc1ccc(/C(C)=N/NC(=O)c2cccc(S(=O)(=O)N3CCCC3)c2)c(O)c1	TCR-CD3 inh 34 | BSA probe FL inactive | TCR-CD3 inh conf 20
N#CC1=C(N)C2=CCCC[C@H]2[C@H](c2cccc(F)c2)C1(C#N)C#N	none
CCCCC(=O)Oc1c(S(=O)(=O)c2ccccc2)c(C)nn1C(C)(C)C	none
Cn1cccc1CC(=O)N/N=C/C=C/c1ccco1	TCR-CD3 inh 20 | BSA probe FL inactive | TCR-CD3 inh conf inactive
N#CC1=C(N)C(C#N)(C#N)C(c2ccc[nH]2)C2CCCC=C12 (centres undefined)	TCR-CD3 inh 21 | BSA probe FL inactive | TCR-CD3 inh conf inactive
Oc1ccc2ccccc2c1N=Nc1ccc(F)cc1	none
CCOC(=O)c1cnc(Cc2ccccc2)[nH]c1=O	TCR-CD3 inh 33 | BSA probe FL inactive | TCR-CD3 inh conf inactive
Cc1ccc(NC(=O)C2CCN(c3ncccn3)CC2)cc1C	none (no result: TCR-CD3 inh, HTRA1 inhibitor)
CCCCn1c(N)c(N(CCOC)C(=O)c2cc(-c3ccco3)nc3ccccc23)c(=O)[nH]c1=O	TCR-CD3 inh 22 | BSA probe FL inactive | TCR-CD3 inh conf inactive
C/C(CCc1oc2ccc(Br)cc2c1-c1ccc(C)o1)=N/O	none
C[C@H](CO)N1C[C@H](C)[C@@H](CN(C)S(=O)(=O)c2ccc(F)cc2)Oc2ccc(NC(=O)Nc3ccc(C(F)(F)F)cc3)cc2C1=O	TCR-CD3 inh 22 | BSA probe FL inactive | TCR-CD3 inh conf 42
O=C(Nc1nc2ccccc2s1)C1CCCO1 (centres undefined)	none
Cn1c(CNC(=O)c2ccc3c(c2)OCO3)nnc1SCC(=O)Nc1ccc(F)cc1F	none
Cc1cccc(N2CN(S(=O)(=O)c3cccc([N+](=O)[O-])c3)c3nc4ccccc4nc32)c1	none
CC(C)C[C@@H]1COc2cc(Br)ccc2S(=O)(=O)N1Cc1cn(Cc2ccc(Cl)cc2)nn1	none (no result: TCR-CD3 inh, HTRA1 inhibitor)
O=c1[nH]c(=S)[nH]c2c1C(c1ccc(Br)cc1)c1c([nH]c(=S)[nH]c1=O)O2	TCR-CD3 inh 22.3, PRMT1 FP inh 44.5 | BSA probe FL inactive | TCR-CD3 inh conf inactive
NNC(=O)c1nc[nH]c1C(=O)Nc1ccccn1	TCR-CD3 inh 38 | BSA probe FL inactive | TCR-CD3 inh conf 25
CCOc1ccc(CC(=O)NCc2ccc3c(c2)cc(C)n3C)cc1	TCR-CD3 inh 30.9 | BSA probe FL inactive | TCR-CD3 inh conf inactive
Cc1cc(C(=O)N/N=C/c2cc(Br)cc([N+](=O)[O-])c2O)c2ccccc2n1	ABHD4 inh 44, TCR-CD3 inh 41 | BSA probe FL inactive | TCR-CD3 inh conf 43
